The source of these data is ChEMBL document CHEMBL2146388, “Sinularosides A and B, bioactive 9,11-secosteroidal glycosides from the South China Sea soft coral Sinularia humilis Ofwegen” (J Nat Prod, 2012).

One assay relates to HepG2. Put plainly: Cytotoxicity against human HepG2 cells by MTT assay. It counts as functional, cell-based. The procedure, abridged:
(§1)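 Growth inhibition is read colorimetrically by a modified MTT method on HepG2 or Caco-2 cells. Adriamycin is the positive control. IC50 is reported.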

Another assay has as its system Caco-2. Put plainly: Cytotoxicity against human Caco2 cells by MTT assay. It counts as functional, cell-based. The procedure, abridged:
as §1

For a further assay, the system named is Microbotryum violaceum. As to the kind of experiment: Antifungal activity against Microbotryum violaceum assessed as zone of inhibition at 0.05 mg by agar diffusion method. It counts as functional. Conditions: read-out: IZ. The procedure, abridged: (§2)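 Fungi are grown on MPY medium. A 9 mm sterile filter disk is loaded with 0.05 mg of compound (50 μL of a 1.0 mg/mL acetone solution), laid on the agar, and then sprayed with a fungal suspension. The inhibition zone is scored, with an acetone control.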
Background: A growth-free zone around the sample is the usual read-out of agar diffusion tests.

For the next assay, the system named is Zymoseptoria tritici. Put plainly: Antifungal activity against Septoria tritici assessed as zone of inhibition at 0.05 mg by agar diffusion method. It counts as functional. Conditions: read-out: IZ. An outline of the steps:
as §2

The next assay deals with Escherichia coli. Put plainly: Antibacterial activity against Escherichia coli assessed as zone of inhibition at 0.05 mg by agar diffusion method. It counts as functional. The conditions noted are these: read-out: IZ. The procedure, abridged:
(§3)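 Compound is dissolved in acetone at 1.0 mg/mL, and 0.05 mg is applied to a sterile 9 mm filter disk. The disk is placed on NB agar and sprayed with a bacterial suspension. Read-out is the inhibition zone around the disk. Acetone serves as the solvent control.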

In a further assay the test system is Priestia megaterium. Put plainly: Antibacterial activity against Bacillus megaterium assessed as zone of inhibition at 0.05 mg by agar diffusion method. In kind it is functional. The conditions noted are these: read-out: IZ. The procedure, abridged: as §3
The next assay deals with [Chlorella] fusca. Put plainly: Antimicrobial activity against Chlorella fusca assessed as zone of inhibition at 0.05 mg by agar diffusion method. It counts as functional. The conditions noted are these: Scenedesmus fuscus; read-out: IZ. An outline of the steps:
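The microalga Chlorella fusca is tested on CP medium. A sterile 9 mm paper disk carries 0.05 mg of compound from a 1.0 mg/mL acetone solution and is placed on the agar, which is then sprayed with the algal suspension. The zone of growth inhibition is recorded, with acetone as control.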

Calls of active or inactive are those of the source. No cut-off for these calls is given here.

For orientation: IC50 means the concentration that gives 50% inhibition.

On to `COc1cccc2c1C(=O)c1c(O)c3c(c(O)c1C2=O)C[C@@](O)(C(=O)CO)C[C@@H]3O[C@H]1C[C@H](N)[C@H](O)[C@H](C)O1` [DOXORUBICIN], for which the IC50 with HepG2 and in the assay with Caco-2 was 2700 nM each time.

As for `CC(=O)N1CCN(c2ccc(OCC3COC(Cn4ccnc4)(c4ccc(Cl)cc4Cl)O3)cc2)CC1` (configuration not stated) [KETOCONAZOLE], the zone of inhibition at 50 µg/disc came out at 15 mm with Microbotryum violaceum and 14 mm in the assay on Zymoseptoria tritici.

In the case of `CC1(C)S[C@@H]2[C@H](NC(=O)Cc3ccccc3)C(=O)N2[C@H]1C(=O)O` [PENICILLIN G], the zone of inhibition at 50 µg/disc in the assay with Escherichia coli was 20 mm; with Priestia megaterium, 28 mm.

Take `C=C(CC[C@@H](C)[C@H]1CC[C@@H]([C@@H]2CC=C3C[C@@H](O[C@@H]4O[C@@H](C)[C@@H](O)[C@@H](O)[C@@H]4O)CC[C@]3(C)C2=O)[C@]1(C)CCO)C(C)C` [SINULAROSIDE A]: the zone of inhibition at 50 µg/disc in the assay with Microbotryum violaceum is 17 mm; in the assay with Zymoseptoria tritici, 14 mm; in the assay on Escherichia coli, 0 mm; with Priestia megaterium it was 30 mm; in assay [Chlorella] fusca, 12 mm. Also, the “growth inhibition (GI)” value in the assay with HepG2 and with Caco-2 was “inactive” each time.

Consider `C=C(CC[C@@H](C)[C@H]1CC[C@@H]([C@@H]2CC=C3C[C@@H](O[C@@H]4O[C@@H](C)[C@@H](OC(C)=O)[C@@H](O)[C@@H]4O)CC[C@]3(C)C2=O)[C@]1(C)CCO)C(C)C` [SINULAROSIDE B], for which the zone of inhibition at 50 µg/disc was found to be 17 mm in the assay on Microbotryum violaceum; 15 mm in the assay on Zymoseptoria tritici; 0 mm in the assay on Escherichia coli; 30 mm in the assay on Priestia megaterium; 14 mm in assay [Chlorella] fusca. For the same compound, the “growth inhibition (GI)” value in the assay with HepG2 and in the assay with Caco-2 was “inactive” throughout.

Consider `CN[C@@H]1[C@H](O[C@H]2[C@H](O[C@H]3[C@H](O)[C@@H](O)[C@H](N=C(N)N)[C@@H](O)[C@@H]3N=C(N)N)O[C@@H](C)[C@]2(O)C=O)O[C@@H](CO)[C@H](O)[C@H]1O` [STREPTOMYCIN], for which the zone of inhibition at 50 µg/disc with Escherichia coli was determined as 25 mm; in the assay with Priestia megaterium it was 30 mm.
